High-throughput results from PubChem.
In the library only some 1.5% were active in any assay of this set; here they are far more common.
CCR6 antag = blocks CCL20-driven beta-arrestin recruitment at human CCR6. P51684. CHO-K1 CCR6 PathHunter beta-arrestin, luminescence, CCL20-stimulated. inhibition, % at 20 µM. hit rate 0.49% among 340,000. AID 493098;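 active = compounds whose inhibition of the agonist-driven luminescence signal at 20 µM reaches about 50%, limit read from the data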;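 note: cells stimulated with CCL20 at 14 nM final; plate controls were DMSO with CCL20 for no effect and DMSO without agonist for full effect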
EBI2 antag = antagonists of human EBI2 receptor; P32249; EBI2 beta-arrestin recruitment, luminescence, 7a,25-OHC stimulated; inhibition, % at 5 µM; hit rate 0.81% among 360,000; in the data active = inhibition above about 38%;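 note: enzyme fragment complementation signal reports receptor beta-arrestin coupling in cells; 0% = agonist plus DMSO wells and 100% = wells without agonist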
Target sequence (P32249 whole entry, looked up, the tested form may be a part): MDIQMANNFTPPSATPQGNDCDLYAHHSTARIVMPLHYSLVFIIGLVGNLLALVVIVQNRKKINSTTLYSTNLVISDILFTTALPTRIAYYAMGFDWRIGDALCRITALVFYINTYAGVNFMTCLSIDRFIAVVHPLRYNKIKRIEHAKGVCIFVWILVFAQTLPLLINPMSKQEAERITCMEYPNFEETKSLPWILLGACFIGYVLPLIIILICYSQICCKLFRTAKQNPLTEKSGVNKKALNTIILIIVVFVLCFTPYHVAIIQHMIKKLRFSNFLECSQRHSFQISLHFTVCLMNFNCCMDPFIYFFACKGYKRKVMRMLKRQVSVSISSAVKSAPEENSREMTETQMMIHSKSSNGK
APJ agonist = activates the human apelin receptor APJ; CHO-K1 APJ PathHunter beta-arrestin, luminescence; 0% DMSO wells, 100% apelin; AID 2520; activation, % at 20 µM; P35414; hit rate 0.11% among 330,000;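 active = activation more than six SD over the plate average, tested at 20 µM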;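 note: 0% = DMSO alone and 100% = apelin-13 at 10 nM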
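Assay system: engineered CHO-K1 APJ arrestin reporter cells; Amount: 1000 CHO-K1 reporter cells seeded per well; Dosing: one dose, 20 µM compound, 1% DMSO; Times: compound stimulation 90 min at 25 °C, detection 60 min; Measured by: luminescent beta-gal fragment complementation, chemiluminescent substrate; Read-out: APJ–arrestin association signal; Controls: DMSO vs Apelin-13 10 nM.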
CXCR6 inh = CXCR6 (human) receptor inhibition; O00574; CHO-K1 PathHunter CXCR6 beta-arrestin, luminescence; inhibition, % at 20 µM; hit rate 0.36% among 360,000; in the data active = inhibition above about 34%, passing the limit was not always enough;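 note: antagonist mode with CXCL16 agonist at 10 nM final; 0% = 10 nM CXCL16 with DMSO and 100% = unstimulated wells without agonist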
APJ antag = antagonists of human APJ apelin receptor; P35414; CHO-K1 APJ beta-arrestin complementation, luminescence; inhibition, % at 20 µM; hit rate 0.32% among 330,000; AID 2521;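 active = inhibition above about 40% at 20 µM, limit read from the data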;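 note: cells challenged with 10 nM apelin-13 agonist together with compound; plate controls were apelin-13 plus DMSO wells for no effect and DMSO wells lacking apelin-13 for full effect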
EBI2 conf = confirmation of human EBI2 receptor antagonists; hit rate 29% among 2,400; inhibition, % at 5 µM; EBI2 beta-arrestin luminescence, 7a,25-OHC antagonism; AID 651997; shares compounds with EBI2 antag;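 active = inhibition of at least 50%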
EBI2 ag = counter-screen for EBI2 antagonists: EBI2 agonist activity. shares compounds with EBI2 antag. EBI2-expressing cells, agonist mode, luminescence, 60 min; 0% vehicle, 100% 7α,25-dihydroxycholesterol control. activation, % at 5 µM. 2,400 tested, under 10 active;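 active = activation of at least 50%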
bGal cs = beta-galactosidase inhibition counter-screen; shares compounds with EBI2 antag; purified beta-galactosidase, luminescent Galacton Star, 15 min; hit rate 1% among 2,400; inhibition, % at 5 µM;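 active = replicate-average signal at least 3 plate SD below neutral wells, shown as high inhibition, flagging enzyme-inhibiting false positives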;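 note: 0% = DMSO wells with enzyme and 100% = wells lacking enzyme; higher means stronger loss of beta-gal luminescence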
Starred values were filed as active, the others as inactive; . = not tested or not shown; ! = repeats disagree.

SMILES	CCR6 antag	EBI2 antag	APJ agonist	CXCR6 inh	APJ antag	EBI2 conf	EBI2 ag	bGal cs
O=C(N/N=C/c1cccc([N+](=O)[O-])c1)c1cccc2cc[nH]c12	-7	-2	0	-11	-1	.	.	.
CN(C)N=Nc1ccc(-c2cn(Cc3ccccc3)cn2)cc1	-14	45*	0	1	-27	39	1	0
CCOC(=O)N1CCN(C(=O)C[C@@H]2C[C@@]3(C(=O)OCC)CCC=C3N(Cc3ccc4c(c3)OCO4)C2=O)CC1	.	-3	.	-2	.	.	.	.
COc1ccc(-n2nnc3c(SCC(=O)N4CCCc5ccccc54)ncnc32)cc1	11	42*	-3	-1	-3	4	1	6
O=C(c1cc2ccccc2o1)N1CCN(Cc2ccc3c(c2)OCO3)CC1	6	70*	-1	-2	10	37	1	6
Oc1cccc(-c2nc3c4c(ncn3n2)-c2ccccc2CC42CCCC2)c1	-8	47*	0	-8	-19	31	2	9
Fc1cccc(NC(=S)NNc2ccccc2)c1	16	-9	1	7	-16	.	.	.
COc1cc2cnc(-c3ccccc3)c(C(=O)c3ccc(F)cc3)c2cc1OC	14	9	0	0	5	.	.	.
C(=C\c1nccc2c1[nH]c1ccccc12)/c1ccccc1	-20	55*	0	-10	6	35	2	-2
COc1ccc(/C=C/C(=O)N2CCC(c3ccccc3)C2)cc1 (stereo unspecified)	8	70*	-2	1	-9	55*	0	-13
COc1ccc(-n2c(Cc3cccn3C)nnc2SCC(=O)Nc2cccc(F)c2)cc1	12	56*	-6	1	26	7	-1	-9
O=C(CN1CCN(S(=O)(=O)c2ccc(Br)cc2)CC1)N/N=C/c1ccncc1	4	54*	-3	-17	19	32	0	7
O=C(COC(=O)CNS(=O)(=O)c1c(F)cccc1F)NC(=O)NC1CCCCC1	2	2	7	-3	-1	.	.	.
CC1CCN(S(=O)(=O)c2ccc(NC(=O)c3ccco3)cc2)CC1	-1	-3	-2	0	9	.	.	.
Cc1cccc(N2CCN(C(=O)CNC(=O)Cc3ccccc3)CC2)c1C	16	12	-2	-3	-7	.	.	.
O=C(Nc1ccccc1SC(=O)c1ccccc1)c1ccccc1	.	11	.	-12	.	.	.	.
CCOC(=O)C1=CCN(S(=O)(=O)c2ccccc2Cl)C1c1cccc(Br)c1 (stereo unspecified)	.	56*	.	3	.	20	0	5
Cc1ccc(C(=O)NNC(=O)CSc2nnc(-c3ccncc3)n2-c2ccc(C)cc2)cc1	.	52*	-1	-1	0	11	0	5
CCCOC(=O)c1ccc(NC(=O)CSC2=Nc3ccccc3C3CC=NN23)cc1 (stereo unspecified)	2	40*	-3	11	6	5	0	-10
Cc1[nH]c2ccc(C(=O)N3CCN(c4ccc(F)cc4)CC3)cc2c1C	-5	78*	-4	1	-27	72*	1	11
CC(=O)Nc1ccc(C2=CC(=O)C[C@H](c3ccc(Cl)cc3)C2)cc1	8	39	-3	2	-1	.	.	.
O=C(Cn1nc(C(F)F)cc1C(F)F)NNC(=S)Nc1ccc(F)cc1	12	-10	-2	12	19	.	.	.
CCOc1cc(S(=O)(=O)N2CCC(Cc3ccccc3)CC2)c(OCC)cc1-n1cnnn1	16	45*	-6	-1	9	22	1	5
CC(NC(=O)/C=C/c1ccccc1)c1ccccc1 (stereo unspecified)	0	-2	1	3	7	.	.	.
C(=C\c1ccccc1)/CN1CCN(C(c2ccccc2)c2nnnn2Cc2ccccc2)CC1 (stereo unspecified)	.	47*	.	5	.	37	-1	-18
SMILES	CCR6 antag	EBI2 antag	APJ agonist	CXCR6 inh	APJ antag	EBI2 conf	EBI2 ag	bGal cs
O=C(Cn1cccc1C(=O)c1ccccc1)NCCCN1CCc2ccccc2C1	27	16	-1	14	2	.	.	.
COc1ccc2oc(C(=O)N3CCN(C/C=C/c4ccccc4)CC3)c(C)c2c1	6	46*	3	5	3	30	0	-11
COc1cc2oc(=O)cc(CN3CCCCC3)c2cc1Cl	.	-6	.	-5	.	.	.	.
CCOc1ccccc1N1CCN(C(=O)c2cc3ccccc3cc2OC)CC1	2	57*	-5	6	18	31	1	9
CCCn1c(=O)c(C(=O)Nc2cccc(C)n2)c(O)c2ccccc21	-6	-4	0	3	-11	.	.	.
COc1ccc(-n2nnnc2C(c2ccccc2)N2CCN(C/C=C/c3ccccc3)CC2)cc1 (stereo unspecified)	.	53*	.	9	.	41	1	-1
CC(C)c1cccc(-c2csc(C(O)c3ccco3)n2)c1 (stereo unspecified)	.	-18	.	-6	.	.	.	.
CCc1ccc(NC(=O)c2ccc3c(c2)C(=O)N(CCOC)C3Nc2ccc(CC)cc2)cc1 (stereo unspecified)	0	65*	-1	1	-7	62*	-1	-16
CCOC(=O)Cn1ncc2c(=O)oc3ccccc3c21	7	-1	-6	5	9	.	.	.
O=S(=O)(c1ccc(NC(=S)NN=C(Cc2ccccc2)Cc2ccccc2)cc1)N1CCOCC1	8	46*	1	0	4	-5	2	5
O=C(COc1ccc2cc(Br)ccc2c1)N1CCCC1	3	69*	4	0	6	44	2	8
COc1ccc(C2=CC(=O)CC(c3ccccc3)C2)cc1 (stereo unspecified)	15	26	0	9	14	.	.	.
O=C(NCc1ccc(Cl)cc1)c1cccc(S(=O)(=O)N2CCCC2)c1	16	-6	-4	-3	1	.	.	.
Cc1ccc(C2=NNC(=O)C(c3ccc(Cl)cc3)C2)cc1 (stereo unspecified)	18	53*	0	4	-11	40	0	9
Cc1noc(/C=C/c2ccco2)c1S(=O)(=O)N1CCC(C(=O)NCc2ccco2)CC1	22	3	-4	-7	2	.	.	.
